According to paper PMC5599992 (Journal of Clinical Pharmacology, 2017):
“And” between values parts separate entries of the source, which are not always exact repeats. Equal entries are not always repeated. Where two headings read alike, the source gives them in different places.

Key:
[1] = system: CYP3A4; settings: ref data on file; cited from earlier work
[2] = system: CYP1A2; settings: ref data on file; cited from earlier work
[3] = monkeys; ref data on file; cited from earlier work
[4] = rats; ref data on file; cited from earlier work
[5] = system: CLL/SLL; experiment: Exposure‐response analysis; type: in vivo, human
Summary of the method: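 In relapsed/refractory CLL/SLL patients from the phase 1b study, log-transformed steady-state AUC came from noncompartmental analysis. ORR (CR, CRi or PR; updated iwCLL criteria) was modeled as responder vs nonresponder by logistic regression, first univariate, then multivariate with stepwise forward/backward covariate selection. Covariates were age, BSA, sex, race, QD vs BID regimen, CLcr, bilirubin, albumin, ALT and AST.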

[6] = rats; ref data on file; cited from earlier work; remark: listed apart in the source
[7] = Population pharmacokinetic analysis of CC‐292; type: in vivo, human
Summary of the method: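 Data came from healthy volunteers (50, 100 or 200 mg or placebo orally QD for 7 days; intensive sampling predose to 24 h on days 1 and 7, troughs on days 3–6) and patients (sparse cycle 1–3 samples). Plasma was assayed by LC-MS/MS (LLOQ ≤0.5 ng/mL, labeled internal standard). The NONMEM FOCE-I 2-compartment model with first-order absorption and lag used ln-transformed data and separate residual error per population. There were 1000 bootstrap runs with 5th–95th percentile CIs.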

[8] = system: CLL/SLL; experiment: Best overall response in CLL/SLL subjects, phase 1b study AVL‐292‐003; type: in vivo, human
[9] = system: CLL/SLL; experiment: Threshold analysis; type: in vivo, human; settings: threshold 300 ng/mL
[10] = based on final population PK parameters

interindividual variability for V2/F ([7]; base model): 88% | distribution rate [7, 10]: 0.11 h⁻¹ | elimination rate [7, 10]: 0.85 h⁻¹ | Alag1, Bootstrap Estimate (95%CI) ([7]; bootstrap N = 1000): 0.428 (0.414‐0.439) h | CL/F, Bootstrap Estimate (95%CI) ([7]; bootstrap N = 1000): 131.9 (109.0‐166.6) L/h | Effect of age on V2/F, Bootstrap Estimate (95%CI) ([7]; bootstrap N = 1000): 0.946 (0.592‐1.355) | Interindividual variability ωV2/F: ωCL/F, Bootstrap Estimate (95%CI) ([7]; bootstrap N = 1000): 0.321 (0.198‐0.461) | Interindividual variability ω^2 CL/F, Bootstrap Estimate (95%CI) ([7]; bootstrap N = 1000): 0.306 (0.202‐0.454) | Interindividual variability ω^2 V2/F, Bootstrap Estimate (95%CI) ([7]; bootstrap N = 1000): 0.750 (0.526‐1.010) | Q/F, Bootstrap Estimate (95%CI) ([7]; bootstrap N = 1000): 18.4 (15.3‐21.7) L/h | V2/F, Bootstrap Estimate (95%CI) ([7]; bootstrap N = 1000): 156.4 (130.2‐187.8) L | V3/F, Bootstrap Estimate (95%CI) ([7]; bootstrap N = 1000): 71.7 (61.4‐83.5) L | ka, Bootstrap Estimate (95%CI) ([7]; bootstrap N = 1000): 0.97 (0.86‐1.11) h^−1 | Residual variability HNP, Bootstrap Estimate (95%CI) ([7]; bootstrap N = 1000, healthy normal study subjects): 0.230 (0.180‐0.288) | Residual variability Patients, Bootstrap Estimate (95%CI) ([7]; bootstrap N = 1000, patients): 0.654 (0.537‐0.708) | Vd/F ([7]; both, human, plasma, oral): 158 L | clearance ([7]; both, human, plasma, oral): 2230 mL/min | interindividual variability for V2/F ([7]; final model (age included)): 86% | Alag1, absorption lag time, Estimate ([7]; final population PK model): 0.427 h | Interindividual variability ωV2/F: ωCL/F, Estimate ([7]; final population PK model): 0.328 | Interindividual variability ω^2 CL/F, Estimate ([7]; final population PK model): 0.317 | Interindividual variability ω^2 V2/F, Estimate ([7]; final population PK model): 0.755 | lower CL/F in female subjects compared to male subjects ([7]; final population PK model): 26% | Residual variability HNP, Estimate ([7]; final population PK model, healthy normal study subjects): 0.234 | ka, first‐order absorption rate constant, Estimate ([7]; final population PK model, oral, healthy subjects and patients): 0.97 h⁻¹ and 0.974 h⁻¹ | Residual variability Patients, Estimate ([7]; final population PK model, patients): 0.659 | Effect of age on V2/F, Estimate ([7]; final population PK model, power exponent): 0.946 | CL/F, apparent clearance, Estimate ([7]; final population PK model, typical value for male subjects): 134 L/h and 134.0 L/h | CL/F relative to Q/F (Q/F lower than CL/F) ([7]; in vivo): 7.2 fold and ~7 fold | differences in drug exposures between female and male subjects ([7]; in vivo): below 26% | duration/coverage at and above the threshold concentration ([9]; 375 mg BID): ~10.4 h | duration/coverage at and above the threshold concentration ([9]; 750 mg QD): 6.6 h
Compound: C=CC(=O)Nc1cccc(Nc2nc(Nc3ccc(OCCOC)cc3)ncc2F)c1 [CC‐292]
metabolism by CYP3A4 [1]: extensively metabolized | metabolism by CYP1A2 [2]: extensively metabolized | extent of bioavailability [3]: 11% | CC‐292–derived radioactivity excreted in the bile [4]: ~79 % of the dose | mean ORR ([5]; first quartile of average AUC): 35% | mean ORR ([5]; fourth quartile of average AUC): 50.2% | extent of bioavailability [6]: 57% | Best overall response: Complete response ([8]; 125 mg QD): 0 n (%) | Best overall response: Partial response ([8]; 125 mg QD): 1 (33.3) n (%) | Best overall response: Progression disease ([8]; 125 mg QD): 0 n (%) | Best overall response: Stable disease ([8]; 125 mg QD): 2 (66.7) n (%) | Overall response rate ([8]; 125 mg QD): 1 (33.3) n (%) | Best overall response: Complete response ([8]; 250 mg QD): 0 n (%) | Best overall response: Partial response ([8]; 250 mg QD): 0 n (%) | Best overall response: Progression disease ([8]; 250 mg QD): 0 n (%) | Best overall response: Stable disease ([8]; 250 mg QD): 1 (100) n (%) | Overall response rate ([8]; 250 mg QD): 0 n (%) | Best overall response: Complete response ([8]; 375 mg BID): 0 n (%) | Best overall response: Partial response ([8]; 375 mg BID): 4 (66.7) n (%) | Best overall response: Progression disease ([8]; 375 mg BID): 0 n (%) | Best overall response: Stable disease ([8]; 375 mg BID): 2 (33.3) n (%) | Overall response rate ([8]; 375 mg BID): 4 (66.7) n (%) | Best overall response: Complete response ([8]; 400 mg QD): 0 n (%) | Best overall response: Partial response ([8]; 400 mg QD): 1 (25.0) n (%) | Best overall response: Progression disease ([8]; 400 mg QD): 0 n (%) | Best overall response: Stable disease ([8]; 400 mg QD): 3 (75.0) n (%) | Overall response rate ([8]; 400 mg QD): 1 (25.0) n (%) | Best overall response: Complete response ([8]; 500 mg BID): 0 n (%) | Best overall response: Partial response ([8]; 500 mg BID): 19 (61.3) n (%) | Best overall response: Progression disease ([8]; 500 mg BID): 0 n (%) | Best overall response: Stable disease ([8]; 500 mg BID): 12 (38.7) n (%) | Overall response rate ([8]; 500 mg BID): 19 (61.3) n (%) | Best overall response: Complete response ([8]; 625 mg QD): 0 n (%) | Best overall response: Partial response ([8]; 625 mg QD): 0 n (%) | Best overall response: Progression disease ([8]; 625 mg QD): 0 n (%) | Best overall response: Stable disease ([8]; 625 mg QD): 1 (100) n (%) | Overall response rate ([8]; 625 mg QD): 0 n (%) | Best overall response: Complete response ([8]; 750 mg QD): 0 n (%) | Best overall response: Partial response ([8]; 750 mg QD): 12 (41.4) n (%) | Best overall response: Progression disease ([8]; 750 mg QD): 1 (3.4) n (%) | Best overall response: Stable disease ([8]; 750 mg QD): 16 (55.2) n (%) | Overall response rate ([8]; 750 mg QD): 12 (41.4) n (%) | Best overall response: Complete response ([8]; 1000 mg QD): 0 n (%) | Best overall response: Partial response ([8]; 1000 mg QD): 4 (57.1) n (%) | Best overall response: Progression disease ([8]; 1000 mg QD): 0 n (%) | Best overall response: Stable disease ([8]; 1000 mg QD): 3 (42.9) n (%) | Overall response rate ([8]; 1000 mg QD): 4 (57.1) n (%) | Best overall response: Complete response ([8]; Total, all cohorts): 0 n (%) | Best overall response: Partial response ([8]; Total, all cohorts): 41 (50.0) n (%) | Best overall response: Progression disease ([8]; Total, all cohorts): 1 (1.2) n (%) | Best overall response: Stable disease ([8]; Total, all cohorts): 40 (48.8) n (%) | Overall response rate ([8]; Total, all cohorts): 41 (50.0) n (%)
